Assay results published in paper PMC7413308 (ARKIVOC : free online journal of organic chemistry, 2018).
“Also recorded” adds a separate entry of the source. Read-outs that look alike come from different tables or passages of the source.

Assays:
[1] = In vitro liver microsomal stability; format: in vitro ADME, human; conditions: 4 μM compound, 37 °C, 30 minutes
[2] = test system: HEPG2 (liver) cell line; test: In vitro cytotoxicity, cell viability; format: cell-based; conditions: 48 h incubation, Cell-Titer Glo cell viability
[3] = In vitro microsomal stability of analogs; format: in vitro ADME, human
[4] = test system: mice; test: 6 Hz electroshock seizure assay; format: in vivo
Procedure, shortened: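 Mice received the test compound i.p. at 100 or 150 mg/kg, depending on the compound. At various time points after dosing, a 6 Hz electroshock lasting 3 seconds was delivered through a corneal electrode. Each animal was then observed for convulsions and scored as protected or not.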

[5] = test system: rhesus monkeys; conditions: cited from earlier work
[6] = In vitro liver microsomal stability; format: in vitro ADME, rat; conditions: 4 μM compound, 37 °C, 30 minutes
[7] = test system: rats; test: Prepulse inhibition; format: in vivo; conditions: 30 mg/kg, IP, one hour before testing, PCP·HCl 1.5 mg/kg SC ten minutes prior to testing
Procedure, shortened: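 Rats received the test compound at 30 mg/kg ip one hour before testing, then PCP·HCl (1.5 mg/kg, sc) ten minutes before testing to disrupt PPI. Startle to an auditory stimulus was measured with a non-startling auditory prepulse at 5, 10 and 15 decibels. Results were expressed as mean (+SEM) percent prepulse inhibition and compared with PCP-treated controls given 0 mg/kg drug.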

[8] = test system: mice, rats and primates; conditions: cited from earlier work
[9] = poly (I:C) animal model of schizophrenia; cited from earlier work
[10] = In vitro liver microsomal stability; format: in vitro ADME, dog; conditions: 4 μM compound, 37 °C, 30 minutes
[11] = test system: rats; conditions: cited from earlier work
[12] = In vitro microsomal stability of analogs; format: in vitro ADME, mouse
[13] = test system: HEK293 (kidney) cell line; test: In vitro cytotoxicity, cell viability; format: cell-based; conditions: 48 h incubation, Cell-Titer Glo cell viability
[14] = In vitro liver microsomal stability; format: in vitro ADME, mouse; conditions: 4 μM compound, 37 °C, 30 minutes
[15] = test system: mice; test: Rotarod assay, i.p. dosing; format: in vivo; conditions: 100 mg/kg i.p., 30 minutes prior to testing, 6 rpm, n=8
Procedure, shortened: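 Mice (n=8) were given the test compound at 100 mg/kg ip 30 minutes before being placed on a rod rotating at 6 rpm for a 1-minute trial. Any mouse that fell 3 times during the trial was scored as toxic (ataxic or sedated).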

[16] = test system: mice; test: Sensorimotor coordination on rotating rod after oral gavage; format: in vivo; conditions: oral gavage 40 mg/kg, rotating rod max 3 minutes, three time-points
[17] = cited from earlier work
[18] = cited from earlier work; remark: listed apart in the source
[19] = MAM model of schizophrenia; cited from earlier work
[20] = test system: mice; conditions: cited from earlier work
[21] = footnote b: compound not detected after 20 minutes
[22] = footnote d: assessed at 1-hour incubation time

SMILES: C#Cc1ccc2c(c1)C(c1ccccc1F)=N[C@@H](C)c1c(C(=O)OCC)ncn1-2 [compound 2]
- Liver microsomal stability (%-remaining) HLM [1]: 3%
- Liver microsomal stability (%-remaining) HLM ([1]; listed as SH-053-2'F-S-CH3 (2)): 2.3%
- HEPG2 LD50 [2]: 73.5 ± 14.4 µM
- Microsomal stability (HLM) % remaining [3, 21]: < 5.0^b %
- Microsomal stability (HLM) Half-life [3, 21]: < 5^b min
- Protection from 6 Hz electroshock-induced seizures ([4]; i.p. 100 mg/kg, time points 1/4, 1/2, 1, 2, and 4 hours, 100 mg/kg): able to protect some subjects
- Anxiolytic effect [5]: exerted anxiolytic effects
- Liver microsomal stability (%-remaining) RLM [6]: 6.0%
- Reversal of PCP-induced PPI deficit [7]: reversed PCP-induced prepulse inhibition (PPI) of acoustic startle; also recorded: significantly reversed the PPI deficit; also recorded: reversed the PPI deficits induced by PCP
- Toxicity in pharmacological assays [8]: not toxic
- Effect on amphetamine-induced hyperactivity [9]: successfully mitigated the amphetamine-induced hyperactivity
- Liver microsomal stability (%-remaining) DLM [10]: 90.7%
- Anxiolytic effect [11]: exerted anxiolytic effects
- Microsomal stability (MLM) % remaining [12, 22]: 78.0 ± 0.2^d %
- Microsomal stability (MLM) Half-life [12, 22]: 155 ± 9^d min
- HEK293 LD50 [13]: 28.0 ± 4.1 µM
- Liver microsomal stability (%-remaining) MLM [14]: 66.5%
- Ataxia in rotarod assay [15]: neither 1 nor 2 produced significant ataxia

SMILES: C#Cc1ccc2c(c1)C(c1ccccc1F)=N[C@@H](C)c1c(C(=O)N(C)C)ncn1-2 [8f, (S)-8-Ethynyl-6-(2-fluorophenyl)-N,N,4-trimethyl-4H-benzo[f]imidazo[1,5-a][1,4]diazepine-3-carboxamide]
- HEPG2 LD50 [2]: >400 µM
- half-life ([3]; human, liver microsomes): 59 ± 5 min
- remaining at 1 h ([3]; human, liver microsomes, Microsomal stability (HLM) % remaining, footnote d: assessed at 1-hour incubation time): 41 ± 0.9%
- Effect on sensorimotor coordination (motor impairment, sedation/ataxia) [16]: only minor impairment
- Activity in procognitive assay [17]: procognitive (A++ and C++)
- half-life ([12]; mouse, liver microsomes): 24 ± 2 min
- remaining at 1 h ([12]; mouse, liver microsomes, Microsomal stability (MLM) % remaining, footnote d: assessed at 1-hour incubation time): 19 ± 0.9%
- HEK293 LD50 [13]: >400 µM
- Activity in antidepressant assay (forced swim test) [18]: active

SMILES: C#Cc1ccc2c(c1)C(c1ccccc1F)=N[C@H](C)c1c(C(=O)OCC)ncn1-2 [compound 1]
- Liver microsomal stability (%-remaining) HLM [1]: 100%
- Liver microsomal stability (%-remaining) HLM ([1]; listed as SH-053-2'F-R-CH3 (1)): 100.0%
- Effect on amphetamine-induced hyperactivity of the dopamine system [19]: successfully alleviate the hyperactivity of the dopamine system induced by amphetamine
- Anxiolytic and antidepressant effects after UCMS ([20]; female mice): exhibited anxiolytic and antidepressant effects
- Anxiolytic and antidepressant effects after UCMS ([20]; male mice): very weak or none at all
- Protection from 6 Hz electroshock-induced seizures ([4]; i.p. 150 mg/kg, various time points, 150 mg/kg): not effective at any time; also recorded: not able to protect mice from electroshock-induced seizures
- Anxiolytic effect [5]: only a minimal anxiolytic effect
- Liver microsomal stability (%-remaining) RLM [6]: 5.4%
- Reversal of PCP-induced PPI deficit [7]: failed to reach a significant effect; also recorded: not 1 reversed the PPI deficits
- Liver microsomal stability (%-remaining) DLM [10]: 90.3%
- Anxiolytic effect [11]: only a minimal anxiolytic effect
- Liver microsomal stability (%-remaining) MLM [14]: 59.1%
- Ataxia in rotarod assay [15]: neither 1 nor 2 produced significant ataxia
